Results taken from ChEMBL document CHEMBL5030518, “Phorbol Diesters and 12-Deoxy-16-hydroxyphorbol 13,16-Diesters Induce TGFα Release and Adult Mouse Neurogenesis” (2021).
The source made the active and inactive calls. The rule behind the calls is not given here.

What was measured:
HEK-293T = test: Induction of TGFalpha release in serum-starved HEK293T cells coexpressing GFP fused mCherry assessed as reduction in mCherry/GFP ratio at 0.5 uM measured up to 180 mins by time-lapse microscopic analysis; format: functional, cell-based; conditions: Homo sapiens, time min <=180
In short: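 HEK293T cells transfected with an mCherry-TGFα-GFP fusion (mCherry N-terminal, GFP C-terminal) and left overnight. Cells were then serum-starved 30 min in serum-free medium. Compounds were added at 0.5 μM and time-lapse imaging ran for 180 min. Membrane mCherry/GFP ratio was normalized to the pre-stimulation average, and the mean of n = 40 was reported.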

Neural Progenitor Cell [1] = test: Induction of cell proliferation in mouse SVZ-derived neural progenitor cells assessed as neurosphere formation at up to 5 uM measured after 72 hrs by phase contrast microscopic analysis; format: functional, tissue-based; conditions: dose microM <=5, time 72.0 hrs
In short: (§1)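 NPCs were isolated from the SVZ of postnatal day 7 CD1 mice and grown as floating neurospheres with bFGF. Increasing compound concentrations were added at seeding. After 72 h, neurosphere area was measured from phase-contrast images and expressed as % of bFGF-only control. Runs were in triplicate, at least […] independent times; mean ± SEM of nine measurements, two-tailed unpaired t-test.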

[2] = Induction of TGFalpha release in serum-starved HEK293T cells coexpressing GFP fused mCherry assessed as reduction in mCherry/GFP ratio at 0.5 uM measured up to 180 mins by time-lapse microscopic analysis relative to control; format: functional, Homo sapiens, HEK-293T; set-up: scale not given: the % may be the effect or the level left; conditions: time min <=180
In short: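 HEK293T transfected with mCherry-TGFα-GFP fusion (mCherry N-terminal, GFP C-terminal), left overnight, then serum-starved 30 min in serum-free FluoroBrite DMEM. Compound added at 0.5 µM; live time-lapse imaging over 180 min. Membrane mCherry/GFP ratio normalized to pre-stimulation average; mean normalized ratio, n = 40.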

Brain [3] = test: Induction of neurogenesis in CD-1 mouse brain assessed as increase in number of BrdU labeled proliferating cells at 10 nM, INH administered once daily for 3 days by confocal microscopic analysis; format: functional, tissue-based; conditions: time 3.0 day
In short: (§2)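 Male CD1 mice, 2 months old, received 12 μL/day intranasally for 3 days, given as 3 μL portions alternating nostrils with the neck extended. Vehicle was saline; treatment was randomized and coded. BrdU 100 mg/kg i.p. was given on the last day. BrdU and DCX in the SVZ were detected by immunohistochemistry in every fifth section (6–8 per brain) at 20×, with blinded counting. n = 6/group; t-test versus vehicle.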

Brain [4] = test: Induction of neurogenesis in CD-1 mouse brain at 100 nM, INH administered once daily for 3 days by confocal microscopic analysis; format: functional, tissue-based; conditions: time 3.0 day; in short: as §2
Brain [5] = test: Induction of neurogenesis in CD-1 mouse brain at 10 nM, INH administered once daily for 3 days by confocal microscopic analysis; format: functional, tissue-based; conditions: time 3.0 day; in short: as §2
Brain [6] = test: Induction of neurogenesis in CD-1 mouse brain assessed as increase in number of proliferative neuronal progenitors at 10 nM, INH administered once daily for 3 days by confocal microscopic analysis; format: functional, tissue-based; conditions: time 3.0 day; in short: as §2
Brain [7] = test: Induction of neurogenesis in CD-1 mouse brain assessed as increase in total neuronal progenitors double cortin cells at 10 nM, INH administered once daily for 3 days by confocal microscopic analysis; format: functional, tissue-based; conditions: time 3.0 day; in short: as §2
Brain [8] = test: Induction of neurogenesis in CD-1 mouse brain at 5 uM, INH administered once daily for 3 days by confocal microscopic analysis; format: functional, tissue-based; conditions: time 3.0 day; in short: as §2
Neural Progenitor Cell [9] = test: Induction of cell proliferation in mouse SVZ-derived neural progenitor cells assessed as neurosphere formation at up to 0.5 uM measured after 72 hrs by phase contrast microscopic analysis; format: functional, tissue-based; conditions: dose microM <=0.5, time 72.0 hrs; in short: as §1
Brain [10] = test: Induction of neurogenesis in CD-1 mouse brain assessed as increase in number of proliferative neuronal progenitors at 5 uM, INH administered once daily for 3 days by confocal microscopic analysis; format: functional, tissue-based; conditions: time 3.0 day
In short: (§3)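 Healthy 2-month-old male CD1 mice given intranasal solution daily for 3 days, 12 µL/day in saline vehicle (3 µL per delivery, alternating nostrils). BrdU 100 mg/kg i.p. on the last day. SVZ sections immunostained for BrdU and DCX. Positive cells counted blinded in every fifth section (6–8 per brain) at 20×. Values are per mm3; mean ± SEM, n = 6 per group.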

Brain [11] = test: Induction of neurogenesis in CD-1 mouse brain assessed as increase in number of BrdU labeled proliferating cells at 5 uM, INH administered once daily for 3 days by confocal microscopic analysis; format: functional, tissue-based; conditions: time 3.0 day; in short: as §3

SMILES | Activity (HEK-293T) | Activity (Neural Progenitor Cell [1]) | Activity [2] | further results
CC1=C[C@H]2[C@@]3(O)[C@H](C)[C@@H](O)[C@]4(O)[C@H]([C@@H]3C=C(CO)C[C@]2(O)C1=O)C4(C)C | inactive |  |  | 
CC1=C[C@H]2[C@@]3(O)[C@H](C)[C@@H](O)[C@]4(OC(=O)C(C)C)[C@H]([C@@H]3C=C(CO)C[C@]2(O)C1=O)C4(C)C | inactive | inactive |  | 
CC1=C[C@H]2[C@@]3(O)[C@H](C)[C@@H](OC(=O)Cc4ccccc4)[C@]4(OC(=O)C(C)C)[C@H]([C@@H]3C=C(CO)C[C@]2(O)C1=O)C4(C)C |  |  | 25% | 
CC1=C[C@H]2[C@@]3(O)[C@H](C)[C@@H](OC(=O)C(C)C)[C@]4(OC(=O)C(C)C)[C@H]([C@@H]3C=C(CO)C[C@]2(O)C1=O)C4(C)C |  |  |  | Activity (Brain [3]): Active; Activity (Brain [4]): inactive; Activity (Brain [5]): Active; Activity (Brain [6]): Active; Activity (Brain [7]): Active; Activity (Brain [8]): inactive; Activity (Neural Progenitor Cell [9]): Active
CC(=O)O[C@@H]1[C@@H](C)[C@@]2(O)[C@@H](C=C(CO)C[C@]3(O)C(=O)C(C)=C[C@@H]23)[C@@H]2C(C)(C)[C@]12OC(C)=O |  | Active | 15% | Activity (Brain [10]): Active; Activity (Brain [11]): Active
CC1=C[C@H]2[C@@]3(O)[C@H](C)[C@@H](OC(=O)C(C)C)[C@]4(OC(=O)Cc5ccccc5)[C@H]([C@@H]3C=C(CO)C[C@]2(O)C1=O)C4(C)C |  |  | 25% | 
C/C=C(/C)C(=O)O[C@@H]1[C@@H](C)[C@@]2(O)[C@@H](C=C(CO)C[C@]3(O)C(=O)C(C)=C[C@@H]23)[C@@H]2C(C)(C)[C@]12OC(=O)C(C)C |  |  | 15% | 
CC1=C[C@H]2[C@@]3(O)[C@H](C)[C@@H](OC(=O)Cc4ccccc4)[C@]4(OC(=O)Cc5ccccc5)[C@H]([C@@H]3C=C(CO)C[C@]2(O)C1=O)C4(C)C |  |  | 25% | 
CC1=C[C@H]2[C@@]3(O)[C@H](C)C[C@]4(OC(=O)Cc5ccccc5)[C@H]([C@@H]3C=C(CO)C[C@]2(O)C1=O)[C@@]4(C)COC(=O)C(C)C | Active | Active |  | Activity (Neural Progenitor Cell [9]): Active
